Assay results as given in ChEMBL document CHEMBL1124186, “Synthesis and evaluation of tylosin-related macrolides modified at the aldehyde function: a new series of orally effective antibiotics” (1988).
In brackets after ≈: the same amount, converted by molar mass.

How the values were obtained:
[1] = test system: Bacteroides fragilis; experiment: In vitro antimicrobial activity against anaerobic bacteria bacteroides fragilis 111; assay type: functional
[2] = test system: Bacteroides fragilis; experiment: In vitro antimicrobial activity against anaerobic bacteria bacteroides fragilis 1877; assay type: functional
[3] = test system: Bacteroides fragilis; experiment: In vitro antimicrobial activity against anaerobic bacteria bacteroides fragilis 1936B,; assay type: functional
[4] = test system: Eikenella corrodens; experiment: In vitro antimicrobial activity against anaerobic bacteria bacteroides corrodens 1874; assay type: functional
[5] = test system: Phocaeicola vulgatus; experiment: In vitro antimicrobial activity against anaerobic bacteria bacteroides vulgatus 1211; assay type: functional
[6] = test system: Prevotella melaninogenica; experiment: In vitro antimicrobial activity against anaerobic bacteria bacteroides melaninogenicus 1856,; assay type: functional
[7] = test system: Bacteroides thetaiotaomicron; experiment: In vitro antimicrobial activity against anaerobic bacteria bacteroides thetaiotaomicron 1438; assay type: functional
[8] = test system: Clostridioides difficile; experiment: In vitro antimicrobial activity against anaerobic bacteria Clostridium difficile 2994; assay type: functional
[9] = test system: Clostridium perfringens; experiment: In vitro antimicrobial activity against anaerobic bacteria clostridium perfringens 81,; assay type: functional
[10] = test system: Clostridium septicum; experiment: In vitro antimicrobial activity against anaerobic bacteria clostridium septicum 1128; assay type: functional
[11] = test system: Chlamydia trachomatis; experiment: In vitro antimicrobial activity against chlamydia trachomatis.; assay type: functional
[12] = test system: Fusobacterium; experiment: In vitro antimicrobial activity against anaerobic bacteria fusobacterium symbiosum 1470; assay type: functional
[13] = test system: Haemophilus influenzae; experiment: In vitro antimicrobial activity against aerobic bacteria Haemophilus influenzae 76; assay type: functional
[14] = test system: Haemophilus influenzae; experiment: In vitro antimicrobial activity against aerobic bacteria Haemophilus influenzae MX366,; assay type: functional
[15] = test system: Haemophilus influenzae; experiment: In vitro antimicrobial activity against Haemophilus influenzae.; assay type: functional
[16] = test system: Mus musculus; experiment: Peripheral plasma levels in mice after oral administration of 50 mg/kg dose for 2 hr; assay type: functional, organism-based; design: dose 50 mg/kg
Method in brief: (§1)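 Mice were given the compound orally and sampled for peripheral plasma at each time point. Plasma was assayed microbiologically against Micrococcus luteus seeded in Antibiotic Medium 1. Inhibition zone sizes were read, and concentrations were calculated from each compound's own standard curve. Each value is the mean of five mice per time point.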

[17] = test system: Mus musculus; experiment: Peripheral plasma levels in mice after oral administration of 50 mg/kg dose for 4 hr; assay type: functional, organism-based; design: dose 50 mg/kg; method in brief: as §1
[18] = test system: Mus musculus; experiment: Peripheral plasma levels in mice after oral administration of 100 mg/kg dose for 4 hr; assay type: functional, organism-based; design: dose 100 mg/kg; method in brief: as §1
[19] = test system: Mus musculus; experiment: Peripheral plasma levels in mice after oral administration of 50 mg/kg dose for 0.25 hr; assay type: functional, organism-based; design: dose 50 mg/kg; method in brief: as §1
[20] = test system: Mus musculus; experiment: Peripheral plasma levels in mice after oral administration of 100 mg/kg dose for 0.25 hr; assay type: functional, organism-based; design: dose 100 mg/kg; method in brief: as §1
[21] = test system: Mus musculus; experiment: Peripheral plasma levels in mice after oral administration of 100 mg/kg dose for 0.5 hr; assay type: functional, organism-based; design: dose 100 mg/kg; method in brief: as §1
[22] = test system: Mus musculus; experiment: Peripheral plasma levels in mice after oral administration of 100 mg/kg dose for 1 hr; assay type: functional, organism-based; design: dose 100 mg/kg; method in brief: as §1
[23] = test system: Mus musculus; experiment: Peripheral plasma levels in mice after oral administration of 100 mg/kg dose for 2 hr; assay type: functional, organism-based; design: dose 100 mg/kg; method in brief: as §1
[24] = test system: Mus musculus; experiment: Peripheral plasma levels in mice after oral administration of 50 mg/kg dose for 1 hr; assay type: functional, organism-based; design: dose 50 mg/kg; method in brief: as §1
[25] = In vitro antimicrobial activity against anaerobic bacteria peptostreptococcus intermedius 1264; assay type: functional
[26] = test system: Peptoniphilus asaccharolyticus; experiment: In vitro antimicrobial activity against anaerobic bacteria peptococcus asaccharolyticus 1302; assay type: functional
[27] = test system: Anaerococcus prevotii; experiment: In vitro antimicrobial activity against anaerobic bacteria peptococcus prevoti 1281; assay type: functional
[28] = test system: Cutibacterium acnes; experiment: In vitro antimicrobial activity against anaerobic bacteria propionibacterium acnes 79; assay type: functional
[29] = test system: Rattus norvegicus; experiment: Peripheral plasma levels in rats after oral administration of 100 mg/kg dose for 0.25 hr; assay type: functional, organism-based; design: dose 100 mg/kg
Method in brief: (§2)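 Rats received 100 mg/kg orally and were sampled for peripheral plasma. Concentrations were measured by Micrococcus luteus agar-diffusion microbiological assay in Antibiotic Medium 1, with zone sizes converted using the standard curve for the appropriate compound. Each value is the average of three rats per time point.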

[30] = test system: Rattus norvegicus; experiment: Peripheral plasma levels in rats after oral administration of 100 mg/kg dose for 0.5 hr; assay type: functional, organism-based; design: dose 100 mg/kg; method in brief: as §2
[31] = test system: Rattus norvegicus; experiment: Peripheral plasma levels in rats after oral administration of 100 mg/kg dose for 1 hr; assay type: functional, organism-based; design: dose 100 mg/kg; method in brief: as §2
[32] = test system: Rattus norvegicus; experiment: Peripheral plasma levels in rats after oral administration of 100 mg/kg dose for 2 hr; assay type: functional, organism-based; design: dose 100 mg/kg; method in brief: as §2
[33] = test system: Rattus norvegicus; experiment: Peripheral plasma levels in rats after oral administration of 100 mg/kg dose for 4 hr; assay type: functional, organism-based; design: dose 100 mg/kg; method in brief: as §2
[34] = test system: Streptococcus; experiment: In vitro antimicrobial activity against aerobic bacteria Streptococcus B 14; assay type: functional
[35] = test system: Streptococcus; experiment: In vitro antimicrobial activity against aerobic bacteria Streptococcus B 8; assay type: functional
[36] = test system: Streptococcus; experiment: In vitro antimicrobial activity against aerobic bacteria Streptococcus C 24; assay type: functional
[37] = test system: Streptococcus; experiment: In vitro antimicrobial activity against aerobic bacteria Streptococcus D 8043; assay type: functional
[38] = test system: Streptococcus; experiment: In vitro antimicrobial activity against aerobic bacteria Streptococcus D 9960; assay type: functional
[39] = test system: Streptococcus; experiment: In vitro antimicrobial activity against aerobic bacteria Streptococcus G Kruder; assay type: functional; conditions: Streptococcus; read-out: MIC
[40] = test system: Staphylococcus epidermidis; experiment: In vitro antimicrobial activity against aerobic bacteria Streptococcus epi 270; assay type: functional
[41] = test system: Streptococcus pneumoniae; experiment: In vivo effective dose against experimental infections in mice Strep. pneumoniae park when administered sc; assay type: functional
[42] = test system: Staphylococcus aureus; experiment: In vitro antimicrobial activity against Staphylococcus aureus X1; assay type: functional
[43] = test system: Staphylococcus aureus; experiment: In vitro antimicrobial activity against aerobic bacteria Staphylococcus aureus 513E; assay type: functional
[44] = test system: Staphylococcus aureus; experiment: In vitro antimicrobial activity against aerobic bacteria Staphylococcus aureus V140,; assay type: functional
[45] = test system: Staphylococcus aureus; experiment: In vitro antimicrobial activity against aerobic bacteria Staphylococcus aureus V41; assay type: functional
[46] = test system: Staphylococcus aureus; experiment: In vitro antimicrobial activity against aerobic bacteria Staphylococcus aureus X400; assay type: functional
[47] = test system: Streptococcus pneumoniae; experiment: In vitro antimicrobial activity against aerobic bacteria Streptococcus pneumoniae B1-438; assay type: functional, streptococcus pneum
[48] = test system: Streptococcus pneumoniae; experiment: In vivo effective dose against experimental infections in mice Strep. pneumoniae park when administered orally; assay type: functional; conditions: po
[49] = test system: Streptococcus pyogenes; experiment: In vivo effective dose against experimental infections in rodent caused by Streptococcus pyogenes C203 when administered sc; assay type: functional
[50] = test system: Streptococcus sanguinis; experiment: In vitro antimicrobial activity against aerobic bacteria Streptococcus sanguis MX132; assay type: functional
[51] = test system: Streptococcus pneumoniae; experiment: In vitro antimicrobial activity against Streptococcus pneumoniae; assay type: functional
[52] = test system: Staphylococcus epidermidis; experiment: In vitro antimicrobial activity against Staphylococcus epidermidis EPI1; assay type: functional
[53] = test system: Staphylococcus epidermidis; experiment: In vitro antimicrobial activity against aerobic bacteria Streptococcus epi 222; assay type: functional
[54] = test system: Staphylococcus aureus; experiment: In vivo effective dose against experimental infections in mice Staphylococcus aureus X1 when administered orally; assay type: functional; conditions: po
[55] = test system: Staphylococcus aureus; experiment: In vivo effective dose against experimental infections in mice Staphylococcus aureus X1 when administered sc; assay type: functional
[56] = test system: Enterococcus faecium; experiment: In vitro antimicrobial activity against Streptococcus faecium X66; assay type: functional, streptococcus fae-cium
[57] = test system: Streptococcus pyogenes; experiment: In vitro antimicrobial activity against Streptococcus pyogenes C203; assay type: functional
[58] = test system: Streptococcus viridans; experiment: In vitro antimicrobial activity against aerobic bacteria Streptococcus viridans 9943; assay type: functional
[59] = test system: Streptococcus; experiment: In vitro antimicrobial activity against aerobic bacteria Streptococcus B 5; assay type: functional
[60] = test system: Staphylococcus aureus; experiment: In vitro antimicrobial activity against aerobic bacteria Staphylococcus aureus V135; assay type: functional
[61] = test system: Prevotella melaninogenica; experiment: In vitro antimicrobial activity against anaerobic bacteria bacteroides melaninogenicus 2736; assay type: functional
[62] = test system: Fusobacterium necrophorum; experiment: In vitro antimicrobial activity against anaerobic bacteria usobacterium necrophorum 6054A; assay type: functional
[63] = test system: Mus musculus; experiment: Peripheral plasma levels in mice after oral administration of 50 mg/kg dose for 0.5 hr; assay type: functional, organism-based; design: dose 50 mg/kg; method in brief: as §1
[64] = test system: Collinsella aerofaciens; experiment: In vitro antimicrobial activity against anaerobic bacteria eubacterium aerofaciens 1235; assay type: functional
[65] = test system: Streptococcus; experiment: In vitro antimicrobial activity against aerobic bacteria Streptococcus D 2041; assay type: functional
[66] = test system: Peptostreptococcus anaerobius; experiment: In vitro antimicrobial activity against anaerobic bacteria eubacterium peptostreptococcus anaerobius 1428,; assay type: functional
[67] = test system: Streptococcus pyogenes; experiment: In vivo effective dose against experimental infections in rodent caused by Streptococcus pyogenes C203 when administered orally; assay type: functional; conditions: po

**Q.** What does the source list for CC[C@H]1C[C@@H](C)C(=O)/C=C/C(C)=C/[C@H](CO[C@@H]2O[C@H](C)[C@@H](O)[C@@H](OC)[C@H]2OC)[C@@H](CC)OC(=O)C[C@@H](O)[C@H](C)[C@H]1O[C@@H]1O[C@H](C)[C@@H](O)[C@H](N(C)C)[C@H]1O?
**A.** MIC [1]: 4 mg/L (≈ 5.28 µM); MIC [2]: 4 mg/L (≈ 5.28 µM); MIC [3]: 4 mg/L (≈ 5.28 µM); MIC [4]: 4 mg/L (≈ 5.28 µM); MIC [5]: 2 mg/L (≈ 2.64 µM); MIC [6]: 1 mg/L (≈ 1.32 µM); MIC [7]: 4 mg/L (≈ 5.28 µM); MIC [8]: < 0.5 mg/L; MIC [9]: 2 mg/L (≈ 2.64 µM); MIC [10]: < 0.5 mg/L; MIC [11]: 0.5 mg/L (≈ 0.66 µM); MIC [12]: 2 mg/L (≈ 2.64 µM); MIC [13]: 16 mg/L (≈ 21.1 µM); MIC [14]: 16 mg/L (≈ 21.1 µM); MIC [15]: 16 mg/L (≈ 21.1 µM); Concentration [16]: 2.2 µg/mL; Concentration [17]: 0.9 µg/mL; Concentration [18]: 0.8 µg/mL; Concentration [19]: 0.9 µg/mL; Concentration [20]: 2.6 µg/mL; Concentration [21]: 4.5 µg/mL; Concentration [22]: 3.4 µg/mL; Concentration [23]: 2.3 µg/mL; Concentration [24]: 2 µg/mL; MIC [25]: 4 mg/L (≈ 5.28 µM); MIC [26]: 2 mg/L (≈ 2.64 µM); MIC [27]: 2 mg/L (≈ 2.64 µM); MIC [28]: 8 mg/L (≈ 10.6 µM); Concentration [29]: 4.6 µg/mL; Concentration [30]: 7.4 µg/mL; Concentration [31]: 7.2 µg/mL; Concentration [32]: 8.7 µg/mL; Concentration [33]: 5.1 µg/mL; MIC [34]: 16 mg/L (≈ 21.1 µM); MIC [35]: 8 mg/L (≈ 10.6 µM); MIC [36]: 0.5 mg/L (≈ 0.66 µM); MIC [37]: 8 mg/L (≈ 10.6 µM); MIC [38]: 16 mg/L (≈ 21.1 µM); MIC [39]: 64 mg/L (≈ 84.4 µM); MIC [40]: > 128 mg/L; ED50 [41]: > 20 mg/kg; MIC [42]: 0.25 mg/L (≈ 0.33 µM); MIC [43]: 0.25 mg/L (≈ 0.33 µM); MIC [44]: 0.5 mg/L (≈ 0.66 µM); MIC [45]: 0.25 mg/L (≈ 0.33 µM); MIC [46]: 0.5 mg/L (≈ 0.66 µM); MIC [47]: > 128 mg/L; ED50 [48]: > 50 mg/kg; ED50 [49]: 4.3 mg/kg; MIC [50]: 2 mg/L (≈ 2.64 µM); MIC [51]: 2 mg/L (≈ 2.64 µM); MIC [52]: 0.25 mg/L (≈ 0.33 µM); MIC [53]: 0.12 mg/L (≈ 0.158 µM); ED50 [54]: 10 mg/kg; ED50 [55]: 2.2 mg/kg; MIC [56]: 16 mg/L (≈ 21.1 µM); MIC [57]: 0.5 mg/L (≈ 0.66 µM); MIC [58]: > 128 mg/L; MIC [59]: 8 mg/L (≈ 10.6 µM); MIC [60]: 0.25 mg/L (≈ 0.33 µM); MIC [61]: 4 mg/L (≈ 5.28 µM); MIC [62]: 8 mg/L (≈ 10.6 µM); Concentration [63]: 0.5 µg/mL; MIC [64]: 2 mg/L (≈ 2.64 µM); MIC [65]: 8 mg/L (≈ 10.6 µM); MIC [66]: < 0.5 mg/L; ED50 [67]: 7 mg/kg
